# From ChEMBL document CHEMBL1122996, “Interactions of apomorphine with serum and tissue proteins” (J Med Chem, 1985)
# “And” between values parts separate entries of the source, which are not always exact repeats. Equal values may be shown once.
# Experiments:
# Sus scrofa [1] = organism: Sus scrofa; assay: Percentage binding to swine plasma proteins at 20.0 ug/mL concentration of the compound; format: cell-free
# Procedure, shortened: (§1)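 Plasma came from male Sprague-Dawley rats (~450 g, ether, vena cava blood, lithium heparin) or from six mature female swine (jugular catheter, heparinized). It was spiked with 1-HCl (10 ng–50 µg/mL) containing 0.5 mCi/mL [³H]-1. Samples were ultrafiltered as for human plasma, and the ultrafiltrate was analysed by HPLC peak-collection LSC. N = 4.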
# Albumin [2] = target: T1, Albumin (Bos taurus, UniProt P02769); assay: Covalent binding of compound to serum albumin after 1 hr when the level of [8,9-3H2]-1is 2.6 dpm *10e6; settings: cattle
# T1 sequence (P02769 whole entry): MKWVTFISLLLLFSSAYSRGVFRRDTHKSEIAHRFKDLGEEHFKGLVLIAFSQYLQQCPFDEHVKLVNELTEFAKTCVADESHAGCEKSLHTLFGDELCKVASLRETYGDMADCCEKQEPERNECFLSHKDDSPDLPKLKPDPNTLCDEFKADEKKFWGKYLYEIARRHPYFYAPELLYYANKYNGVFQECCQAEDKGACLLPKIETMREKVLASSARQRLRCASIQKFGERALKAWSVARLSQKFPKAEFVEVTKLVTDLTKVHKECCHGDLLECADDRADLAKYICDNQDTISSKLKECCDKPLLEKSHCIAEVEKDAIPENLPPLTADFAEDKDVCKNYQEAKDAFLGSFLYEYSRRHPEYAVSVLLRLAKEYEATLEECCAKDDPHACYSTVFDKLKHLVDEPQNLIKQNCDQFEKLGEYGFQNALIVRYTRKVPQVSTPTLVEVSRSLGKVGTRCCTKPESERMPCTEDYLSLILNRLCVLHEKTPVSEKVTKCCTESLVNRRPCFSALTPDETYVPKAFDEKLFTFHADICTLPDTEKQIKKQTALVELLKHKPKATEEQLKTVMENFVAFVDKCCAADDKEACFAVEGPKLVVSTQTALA
# Procedure, shortened: (§2)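 BSA (32 mg) with 2 mg apomorphine HCl hemihydrate plus tritiated [8,9-3H2]apomorphine at the level stated, in pH 7.4 phosphate buffer, 2.1 mL total, incubated 1 h. Incubates were extracted twice with ethyl acetate. Protein-bound radioactivity was measured by LSC after one of three workups: perchloric acid precipitation with repeated trifluoroacetic acid-ethanol washes; Sephadex G-25 gel filtration in 1% sodium lauryl sulfate buffer; or 4-day dialysis.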
# Homo sapiens [3] = organism: Homo sapiens; assay: Percentage binding to human plasma proteins was determined by collecting HPLC eluate at 0.01 micro g/ml concentration of compound 1 in plasma; format: cell-free
# Procedure, shortened: (§3)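 Fresh plasma from fasted healthy human volunteers was spiked with 1-HCl plus [³H]-1 tracer. It was incubated 10 min at 37 °C and ultrafiltered through YMT membranes (1000g, 5 min, 37 °C). Ultrafiltrate was acidified with pH 3.0 acetate buffer containing carrier 1-HCl, argon-flushed and frozen at -15 °C. Phenyl-column HPLC was read by peak-eluate collection LSC, UV peak area, or radiochemical detection. % bound was calculated from total vs ultrafiltrate using a plasma water fraction of 0.93.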
# Rattus norvegicus [4] = organism: Rattus norvegicus; assay: Percentage binding to rat plasma proteins at 0.01 ug/mL concentration of the compound; format: cell-free; procedure, shortened: as §1
# Mus musculus [5] = organism: Mus musculus; assay: Radio activity in skeletal tissue (% dose/g of wet wt) on 14 days; format: functional
# Procedure, shortened: (§4)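 Male CD-1 mice (~35 g, n=10 per group) received apomorphine 30 mg/kg with [3H]-apomorphine (0.153 mCi/kg) ip, once or daily for 14 days. Killed 24 h after the last dose; GI tract (with contents or washed with distilled water), liver and kidney (rinsed of blood) and skeletal tissue taken. Radioactivity given as % of total dose; skeletal tissue as % dose/g wet weight.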
# Mus musculus [6] = organism: Mus musculus; assay: Ratio of accumulation of radioactivity from 14 to 1 day in cerebellum; format: functional
# Procedure, shortened: (§5)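 Male CD-1 mice (~35 g, 10 per group) received 1 at 30 mg/kg ip with [³H]-1 (0.153 mCi/kg), once or daily for 14 days, with free access to food and water. At 24 h after the last dose, plasma (infraorbital sinus), brain regions, kidney, liver and GI tract were taken for radioactivity counting. The accumulation ratio is radioactivity after 14 doses divided by radioactivity after 1 dose.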
# Albumin [7] = target: T1, Albumin; assay: Covalent binding of compound to serum albumin after 1 hr when the level of [8,9-3H2]-1is 2.6 dpm *10e6 expressed as mol of drug/mol of serum albumin; settings: cattle; procedure, shortened: as §2
# Homo sapiens [8] = organism: Homo sapiens; assay: Percentage binding to human plasma proteins was determined by measuring HPLC peak at 0.10 micro g/ml concentration of compound 1 in plasma; format: cell-free; procedure, shortened: as §3
# Mus musculus [9] = organism: Mus musculus; assay: Radio activity of [3H]-l in mice in GI tract with its contents on 14 days; format: functional, Gastrointestinal tract; procedure, shortened: as §4
# Mus musculus [10] = organism: Mus musculus; assay: Radio activity of [3H]-l in washed mice GI tract on 14 days; format: functional, Gastrointestinal tract; procedure, shortened: as §4
# Mus musculus [11] = organism: Mus musculus; assay: Radio activity of [3H]-l in mice kidney on 14 days; format: functional; procedure, shortened: as §4
# Mus musculus [12] = organism: Mus musculus; assay: Percentage of covalently bound total in cerebellum of mouse; format: functional
# Procedure, shortened: (§6)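 Male CD-1 mice (~35 g, n=10) given apomorphine 30 mg/kg with [3H]-apomorphine (0.153 mCi/kg) ip daily for 14 days, killed 24 h after the last dose. Plasma from infraorbital sinus; brain split into striatum, cerebellum, forebrain without striatum. Protein-bound radioactivity expressed as µg/g protein (albumin equivalent; plasma µg/mL) and as % of total tissue radioactivity.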
# Sus scrofa [13] = organism: Sus scrofa; assay: Percentage binding to swine plasma proteins at 5.0 ug/mL concentration of the compound; format: cell-free; procedure, shortened: as §1
# Mus musculus [14] = organism: Mus musculus; assay: Ratio of accumulation of radioactivity from 14 to 1 day in extractable reactivity in plasma; format: functional; procedure, shortened: as §5
# Mus musculus [15] = organism: Mus musculus; assay: Ratio of accumulation of radioactivity from 14 to 1 day in striatum; format: functional; procedure, shortened: as §5
# Mus musculus [16] = organism: Mus musculus; assay: Percentage of covalently bound total in forebrain without striatum of mouse; format: functional; procedure, shortened: as §6
# Mus musculus [17] = organism: Mus musculus; assay: Percentage of covalently bound total in striatum of mouse; format: functional; procedure, shortened: as §6
# Mus musculus [18] = organism: Mus musculus; assay: Radio activity accumulation in plasma (Excreatable reactivity) on day 1; format: functional
# Procedure, shortened: (§7)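 Male CD-1 mice (~35 g, n=10 per group) given apomorphine 30 mg/kg fortified with [3H]-apomorphine (0.153 mCi/kg) ip, either once or daily for 14 days. Sampled 24 h after the last dose: plasma from infraorbital sinus (extractable and nonextractable radioactivity) and brain regions (striatum, cerebellum, forebrain without striatum). Radioactivity expressed as µg apomorphine equivalent per mL or per g […].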
# Rattus norvegicus [19] = organism: Rattus norvegicus; assay: Percentage binding to rat plasma proteins at 50.0 ug/mL concentration of the compound; format: cell-free; procedure, shortened: as §1
# Homo sapiens [20] = organism: Homo sapiens; assay: Percentage binding to human plasma proteins was determined by collecting HPLC eluate at 0.10 micro g/ml concentration of compound 1 in plasma; format: cell-free; procedure, shortened: as §3
# Mus musculus [21] = organism: Mus musculus; assay: Radio activity accumulation in extractable reactivity in plasma brain (Excreatable reactivity) on 14 days; format: functional; procedure, shortened: as §7
# Mus musculus [22] = organism: Mus musculus; assay: Radio activity accumulation in nonextractable radioactivity in striatum (Excreatable reactivity) on 14 days; format: functional; procedure, shortened: as §7
# Albumin [23] = target: T1, Albumin; assay: Covalent binding of compound to serum albumin after 1 hr when the level of [8,9-3H2]-1is 2.7 dpm *10e6; settings: cattle; procedure, shortened: as §2
# Mus musculus [24] = organism: Mus musculus; assay: Radio activity accumulation in cerebellum (Excreatable reactivity) on 14 days; format: functional; procedure, shortened: as §7
# Mus musculus [25] = organism: Mus musculus; assay: Radio activity accumulation in plasma (Excreatable reactivity) on 14 days; format: functional; procedure, shortened: as §7
# Mus musculus [26] = organism: Mus musculus; assay: Radio activity of [3H]-l in mice liver on 14 days; format: functional; procedure, shortened: as §4
# Mus musculus [27] = organism: Mus musculus; assay: Ratio of accumulation of radioactivity from 14 to 1 day in liver; format: functional; procedure, shortened: as §5
# Sus scrofa [28] = organism: Sus scrofa; assay: Percentage binding to swine plasma proteins at 50 ug/mL concentration of the compound; format: cell-free; procedure, shortened: as §1
# Homo sapiens [29] = organism: Homo sapiens; assay: Percentage binding to human plasma proteins was determined by measuring HPLC peak with radiochemical detection at 1.0 micro g/ml concentration in plasma; format: cell-free; procedure, shortened: as §3
# Mus musculus [30] = organism: Mus musculus; assay: Radio activity covalently bound to cerebellum of mouse brain; format: functional; procedure, shortened: as §6
# Mus musculus [31] = organism: Mus musculus; assay: Radio activity of [3H]-l in mice liver on day 1; format: functional; procedure, shortened: as §4
# Mus musculus [32] = organism: Mus musculus; assay: Ratio of accumulation of radioactivity from 14 to 1 day in washed gastro intestinal track; format: functional; procedure, shortened: as §5
# Mus musculus [33] = organism: Mus musculus; assay: Radio activity covalently bound to forebrain without striatum of mouse brain; format: functional; procedure, shortened: as §6
# Mus musculus [34] = organism: Mus musculus; assay: Radio of accumulation of radioactivity from 14 to 1 day in nonextractable radioactivity in plasma brain; format: functional; procedure, shortened: as §5
smiles,measurement,setting,value
CN1CCc2cccc3c2[C@H]1Cc1ccc(O)c(O)c1-3 [APOMORPHINE],Binding,Sus scrofa [1],86.2%
same,Binding,Albumin [2],8238 dpm mg-1 and 9938 dpm mg-1
same,Binding,Homo sapiens [3],96.8%
same,Binding,Rattus norvegicus [4],91.3%
same,Amount,Mus musculus [5],0.394%
same,Ratio,Mus musculus [6],2.9
same,Binding,Albumin [7],4 M of drug (M of BSA)-1 and 4.8 M of drug (M of BSA)-1 and 4.4 M of drug (M of BSA)-1
same,Binding,Homo sapiens [8],96.6%
same,Amount,Mus musculus [9],4.01%
same,Amount,Mus musculus [10],0.558%
same,Amount,Mus musculus [11],0.331%
same,Binding,Mus musculus [12],1.71%
same,Binding,Sus scrofa [13],90.4%
same,Ratio,Mus musculus [14],2.6
same,Ratio,Mus musculus [15],2.7
same,Binding,Mus musculus [16],1.62%
same,Binding,Mus musculus [17],1.65%
same,Accumulation,Mus musculus [18],0.561 µg/mL
same,Binding,Rattus norvegicus [19],89.1%
same,Binding,Homo sapiens [20],97.8%
same,Accumulation,Mus musculus [21],1.42 µg/mL
same,Accumulation,Mus musculus [22],56.9 µg/g
same,Binding,Albumin [23],8465 dpm mg-1 and 12693 dpm mg-1
same,Accumulation,Mus musculus [24],57.3 µg/g
same,Accumulation,Mus musculus [25],1.42 µg/mL
same,Amount,Mus musculus [26],0.99%
same,Ratio,Mus musculus [27],2.6
same,Binding,Sus scrofa [28],87%
same,Binding,Homo sapiens [29],94.9%
same,Binding,Mus musculus [30],0.98 µg/g
same,Amount,Mus musculus [31],0.38%
same,Ratio,Mus musculus [32],9.7
same,Binding,Mus musculus [33],1.13 µg/g
same,Ratio,Mus musculus [34],2.6
